Assay results collected from several papers.
Compare with care: the assays were run in different laboratories.
Target: Mitogen-activated protein kinase kinase kinase 2 (MAP3K2, Homo sapiens, UniProt Q9Y2U5)
Sequence (Q9Y2U5 1-619, as in one of the studies): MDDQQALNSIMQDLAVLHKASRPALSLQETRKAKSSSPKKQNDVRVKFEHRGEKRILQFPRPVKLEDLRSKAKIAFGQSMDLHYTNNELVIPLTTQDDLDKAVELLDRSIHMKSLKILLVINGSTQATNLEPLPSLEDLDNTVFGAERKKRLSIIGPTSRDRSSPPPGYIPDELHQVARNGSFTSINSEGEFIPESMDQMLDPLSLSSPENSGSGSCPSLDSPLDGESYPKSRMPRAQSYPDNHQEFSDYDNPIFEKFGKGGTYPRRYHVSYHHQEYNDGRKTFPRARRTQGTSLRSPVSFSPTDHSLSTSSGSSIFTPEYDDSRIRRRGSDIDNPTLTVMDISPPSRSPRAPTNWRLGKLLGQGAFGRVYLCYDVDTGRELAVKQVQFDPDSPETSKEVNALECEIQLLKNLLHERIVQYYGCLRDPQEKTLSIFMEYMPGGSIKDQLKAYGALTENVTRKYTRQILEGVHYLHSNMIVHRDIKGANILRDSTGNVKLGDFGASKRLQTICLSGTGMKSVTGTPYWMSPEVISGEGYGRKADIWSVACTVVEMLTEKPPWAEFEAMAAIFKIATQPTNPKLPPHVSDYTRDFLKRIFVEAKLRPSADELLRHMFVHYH

COCc1c(-c2cc3cc(C)cc(OC)c3s2)c2c(N)ncnn2c1CN1CCNC(=O)C1
inhibition (cell-free assay; competition with immobilised ligand; 1 µM): 98.8%

O=c1[nH]c2ccccc2n1C1CCN(Cc2ccc(-c3[nH]c4cc5ncnc5cc4nc3-c3ccccc3)cc2)CC1
remaining signal (cell-free assay; 0.5 µM): 92.4%

Cn1cc(-c2cccc(N3CCc4c(sc5c4CC(C)(C)C5)C3=O)c2CO)cc(Nc2ccncn2)c1=O
inhibition (enzyme activity; inhibitor; 1 µM): -2%

CC(C)(C)c1cc(C=C(C#N)C#N)cc(Br)c1O
remaining activity (enzyme activity; inhibitor; 0.5 µM): 93.7%

COc1ncccc1-c1cnn2ccc(N3CCN(C(=O)OC(C)C)CC3)nc12
remaining binding (binding; competition with immobilised ligand; 1 µM): 100%

Cc1nn(C)cc1-c1nc2c(N3CCN(Cc4ccc(Cl)cc4)CC3)c(Cl)cnc2[nH]1
remaining binding (binding; competition with immobilised ligand; 1 µM): 77%

N#CC1(c2ccccn2)CCN(Cc2cc(C(=O)O)c(=O)n3ccccc23)CC1
remaining binding (cell-free assay; competition with immobilised ligand; 1 µM): 76%

Cn1cc(-c2cc(F)cc(N3CCn4c(cc5c4CCCC5)C3=O)c2CO)cc(Nc2ccc(N3CCN(C4COC4)CC3)cn2)c1=O
inhibition (enzyme activity; inhibitor; 0.1 µM): -1%

Cn1cncc1[C@](O)(COc1ccc(C#N)cc1-c1ccc(OC(F)(F)F)cc1)c1ccc(C#N)cc1
remaining binding (cell-free assay; competition with immobilised ligand; 1 µM): 77%

Nc1ncc(-c2nc(N3CCOCC3)nc(N3CCOCC3)n2)c(C(F)F)n1
remaining binding (binding; competition with immobilised ligand; 10 µM): 71%

COc1cc(Nc2ncc(F)c(Nc3ccc4c(n3)NC(=O)C(C)(C)O4)n2)cc(OC)c1OC
inhibition (binding; competition with immobilised ligand; 10 µM): 99%
